Assay [1] deals with C2C12. The experiment in a line: Induction of 2-deoxy-[3H]-glucose uptake in mouse C2C12 cells at 5 uM after 2 hrs by liquid scintillation counting analysis. It is filed as functional, cell-based. The method in brief:
(§1)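 C2C12 myoblasts grown in DMEM/10% FBS, differentiated at confluence in 1% FBS DMEM to day 4. Myotubes serum-starved 3 h (0.2% BSA), 1 h in KRPH buffer pH 7.4, then compound (0.1% DMSO) for 2 h. Uptake of 0.5 μCi/mL 2-deoxy-[3H]-glucose plus 100 μM 2-deoxy-D-glucose for 10 min. Ice-cold PBS wash, SDS/NaOH lysis, scintillation counting normalized to protein. Three independent experiments in triplicate, mean ± SEM.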

Assay [2] deals with C2C12. The experiment in a line: Induction of 2-deoxy-[3H]-glucose uptake in mouse C2C12 cells at 10 uM after 2 hrs by liquid scintillation counting analysis relative to control. The class given is functional. The method in brief: as §1
In assay [3] the test system is C2C12. The experiment in a line: Potentiation of insulin-induced 2-deoxy-[3H]-glucose uptake in mouse C2C12 cells at 10 uM preincubated with cells followed by insulin induction for 30 mins by liquid scintillation counting analysis relative to control. It is filed as functional. The method in brief: (§2)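 Differentiated C2C12 myotubes, serum-starved 3 h then 1 h in KRPH buffer pH 7.4, given compound (0.1% DMSO), then 100 nM insulin for 30 min. 2-Deoxy-[3H]-glucose (0.5 μCi/mL) with 100 μM 2-deoxy-D-glucose taken up for 10 min. Cells washed in cold PBS, lysed in 0.1% SDS/0.5 M NaOH, scintillation counted and normalized to total protein. Mean ± SEM, three experiments in triplicate.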

In assay [4] the target is T1, Tyrosine-protein phosphatase non-receptor type 1 (Homo sapiens, UniProt P18031).
T1 sequence (P18031 whole entry): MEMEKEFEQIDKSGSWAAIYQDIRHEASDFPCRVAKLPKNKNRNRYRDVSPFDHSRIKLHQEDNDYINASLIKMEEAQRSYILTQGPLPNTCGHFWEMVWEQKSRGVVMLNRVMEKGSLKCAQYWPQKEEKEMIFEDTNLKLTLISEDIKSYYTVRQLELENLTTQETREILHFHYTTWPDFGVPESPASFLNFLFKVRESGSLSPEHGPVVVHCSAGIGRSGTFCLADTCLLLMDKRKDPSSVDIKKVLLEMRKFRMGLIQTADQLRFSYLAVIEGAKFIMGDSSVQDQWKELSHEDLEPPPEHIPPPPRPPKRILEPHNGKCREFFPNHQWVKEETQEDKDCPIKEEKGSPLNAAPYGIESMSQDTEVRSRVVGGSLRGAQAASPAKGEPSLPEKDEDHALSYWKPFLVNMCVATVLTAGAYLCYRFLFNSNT
As to the kind of experiment: Inhibition of PTP1B (unknown origin) using p-nitrophenyl phosphate as substrate after 30 mins. Put shortly:
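PTP1B (source not stated) 0.05−0.1 μg with 2 mM p-nitrophenyl phosphate in 50 mM citrate pH 6.0, 0.1 M NaCl, 1 mM EDTA, 1 mM dithiothreitol, ± test compound; 37 °C for 30 min, quenched with 10 M NaOH; p-nitrophenol read at 405 nm; IC50 determined.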

The subject of assay [5] is C2C12. The experiment in a line: Potentiation of insulin-induced 2-deoxy-[3H]-glucose uptake in mouse C2C12 cells at 5 uM preincubated with cells followed by insulin induction for 30 mins by liquid scintillation counting analysis. It is filed as functional, cell-based. Put shortly: as §2
Assay [6] concerns C2C12. The experiment in a line: Potentiation of insulin-induced 2-deoxy-[3H]-glucose uptake in mouse C2C12 cells at 30 uM preincubated with cells followed by insulin induction for 30 mins by liquid scintillation counting analysis relative to control. It is filed as functional. Put shortly: as §2
In assay [7] the test system is C2C12. As to the kind of experiment: Induction of 2-deoxy-[3H]-glucose uptake in mouse C2C12 cells at 30 uM after 2 hrs by liquid scintillation counting analysis. The class given is functional, cell-based. Put shortly: as §1

Structures are written as SMILES. Active and inactive are the calls of the source. The calls are words filed in the database; no cut-off is given here.

In general, IC50 refers to the concentration needed to halve the response being measured. A low value points to higher potency. On to `CC1=C2C(=O)[C@H]3[C@@H](CC=C4C[C@@H](OC=O)CC[C@@]43C)[C@@H]2CC[C@]12O[C@@H]1C[C@H](C)CN[C@H]1[C@H]2C`, for which the result in the assay on C2C12 [1] and with C2C12 [5] was Active. For the same molecule, the Activity with C2C12 [2] is listed as 15%; with C2C12 [3], 49.9%. In assay [4], this molecule came in with an IC50 of 11.3 µM.
As for `CC1=C2C(=O)[C@H]3[C@@H](CC[C@@H]4C[C@@H](O)C[C@@H](O)[C@@]43C)[C@@H]2CC[C@]12O[C@@H]1C[C@H](C)CN[C@H]1[C@H]2C`, the concentration for half-maximal inhibition (IC50) in assay [4] is more than 30 µM.
`CN(CCOc1ccc(CC2SC(=O)NC2=O)cc1)c1ccccn1` (stereo not drawn) [ROSIGLITAZONE]: in the assay on C2C12 [6], the Activity came out at 47.3%. In the assay on C2C12 [7], the result was Active.
Molecule `C[C@H]1CC[C@@H]2N(C1)C[C@H]1[C@@H]3C[C@H]4[C@@H](CC=C5C[C@@H](OC=O)CC[C@@]54C)[C@@H]3C[C@H](O)[C@@H]1[C@]2(C)O` showed an IC50 in assay [4] of more than 30 µM.
On the same count and under the same terms, the figure for `C[C@@H]1CN[C@H]2[C@@H](C)[C@@]3(CC[C@@H]4C(=C[C@H]5[C@H]4CC=C4C[C@@H](O)CC[C@@]45C)[C@@]3(C)O)O[C@@H]2C1` is more than 30 µM.
For the molecule `CC(=O)O[C@H]1CC[C@@]2(C)C(=CC[C@H]3c4ccc([C@H](C)[C@@H]5NC[C@@H](C)C[C@H]5O)c(C)c4C[C@@H]32)C1`, the figures for the Activity in the assay on C2C12 [2] and in the assay on C2C12 [3] were 24.8% and 56%, respectively. This molecule also registered an IC50 in assay [4] of 4.7 µM.

These data come from ChEMBL document CHEMBL3580545, “Steroidal Alkaloids from Veratrum nigrum Enhance Glucose Uptake in Skeletal Muscle Cells” (J Nat Prod, 2015).
